# Screens as filed in PubChem BioAssay.
# A selection: hits, their analogues and other compounds. The true share with any hit is near 1.8%.
# Runt-SMMHC FRET – inhibitors of human RUNX1 Runt domain binding to CBFb-SMMHC; Q01196+Q13951; Cerulean-Runt/Venus-CBFb-SMMHC FRET ratio 530/480, 1 h; inhibition, % at 20 µM; hit rate 0.74% among 220,000; AID 1434;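 active means mean inhibition across duplicate retests at 20 µM reaching about 50%, limit read from the data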;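 further: 0% = DMSO wells and 100% = wells with excess untagged CBFb-SMMHC; inhibitors lower the FRET ratio by blocking Runt binding to CBFb-SMMHC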
# Rce1 inh – inhibitors of yeast Ras-converting enzyme; AID 2563; Q03530; yeast membranes, quenched prenylated peptide cleavage fluorescence; calls only; hit rate 0.27% among 290,000;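 active means fall in fluorescence gain of 50% or more versus controls, with final raw signal at or below 3038400; inconclusive means same 50% fall but final raw signal above 3038400; inactive means fall in fluorescence gain under 50%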;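 further: plate controls were neutral control wells for no effect and wells lacking membranes for full effect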
# Target sequence (Q03530 whole entry, looked up): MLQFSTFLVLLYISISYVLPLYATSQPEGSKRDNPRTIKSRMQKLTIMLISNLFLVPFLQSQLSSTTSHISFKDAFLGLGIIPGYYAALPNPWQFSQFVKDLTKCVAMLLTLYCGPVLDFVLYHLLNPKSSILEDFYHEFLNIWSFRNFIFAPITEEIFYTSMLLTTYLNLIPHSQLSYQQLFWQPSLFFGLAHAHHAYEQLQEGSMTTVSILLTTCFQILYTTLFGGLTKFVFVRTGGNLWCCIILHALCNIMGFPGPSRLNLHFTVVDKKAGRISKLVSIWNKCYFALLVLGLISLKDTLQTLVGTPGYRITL
# Runt-CBFb FRET – Runt domain-CBFb interaction inhibition | hit rate 0.46% among 220,000 | AID 1496 | Q01196+Q13951 | Cerulean-Runt/Venus-CBFb FRET ratio 530/480, 1 h | inhibition, % at 20 µM;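 active means inhibition over about 50% at 20 µM in the single-dose screen, limit read from the data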;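 further: 0% = DMSO wells and 100% = excess unlabeled CBFb competitor control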
#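 Assay system: Cerulean-tagged RUNX1 Runt domain (FRET donor) fusion protein / Amount: 100 nM each of Venus-CBFb and Cerulean-Runt domain / Medium: Tris buffer pH 7.5 with salts and BSA / Also added: Venus-CBFb 100 nM / Schedule: 1 h complex formation plus 1 h compound treatment, room temperature / Signal: FRET fluorescence / Read-out: loss of energy transfer signal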
# Platelet DG rel – modulates dense granule release in human platelets. human platelet-rich plasma, SFLLRN dense granule ATP release, luminescence. inhibition, %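 (compounds screened at 7.5 µM in platelet-rich plasma)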. hit rate 0.22% among 300,000;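 active means mean replicate score, as percent of positive control, at or above 50; inconclusive means mean below 50 but at least one replicate at or above 50; inactive means mean and every replicate below 50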
# RanGTP-Impb inh – disruptors of Ran-importin-beta complex formation – biochemical, FRET, CFP-Ran, YFP-importin-beta, homogeneous, primary screen. inhibition, % (concentration not given with the values). hit rate 1.1% among 300,000. cell-free CFP-Ran/YFP-importin-beta FRET ratio;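 active means more than half of the replicate wells show a fall in the fluorescence ratio signal beyond about 16%, limit read from the data, passing the limit was not always enough; inconclusive means exactly half of the replicate wells pass the set limit; inactive means fewer than half of replicates pass the limit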;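 further: 0% = DMSO wells and 100% = Ran loaded with GDP instead of GTP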
# Numbers without * were called inactive; i = inactive; u = inconclusive; x = not tested or not shown; + = active, no number.
SMILES,Runt-SMMHC FRET,Rce1 inh,Runt-CBFb FRET,Platelet DG rel,RanGTP-Impb inh
Cc1ccc(-c2nc3n(n2)Cc2ccccc2-3)cc1,-1,i,-2,18,0
O=C(CN(CC1CCCO1)C(=O)CNS(=O)(=O)c1ccc(F)cc1)NCc1ccc(F)cc1 (stereo not given),x,i,x,-1,-4
CC1CCN(C(=O)COc2ccc3ccccc3c2Br)CC1,x,i,x,4,0
C=CCNC(=O)c1cc2c(=O)n3cc(C)ccc3nc2nc1NCC1CCCO1 (stereo not given),60*,+,19,-7,179*
O=c1cc(-c2ccc(O)cc2)oc2cc(O)cc(O)c12,x,i,x,-5,7
COc1ccc(OC)c(N=c2oc3cc(O)ccc3cc2C(N)=O)c1,117*,i,120*,5,158*
COc1ccc(-c2cc(-c3ccco3)[nH]c(=O)c2C#N)cc1,86*,i,22,1,7
Cc1ccc(C(=O)Nc2c3c(nn2C(C)(C)C)CS(=O)(=O)C3)cc1C,6,i,98*,-9,-2
CC(C)(C)c1ccc(/C=C(\C#N)C(=O)Nc2ccccn2)cc1,x,i,x,0,-2
COc1ccc(-c2cc3ccc(O)cc3oc2=O)cc1,x,u,x,-3,128*
CCC1=NN(C(=O)Cc2ccc([N+](=O)[O-])cc2)C(O)(c2ccncc2)C1 (stereo not given),-2,i,-2,15,18*
COc1ccccc1/C=C/C=N/NC(=O)CN1CCN(S(=O)(=O)c2ccc(C)cc2)CC1,1,+,-4,9,3
Cc1ccc(NC(=O)Nc2nnc(-c3ccncc3)s2)cc1C,x,i,x,-4,1
Cc1cc(-c2nnc(CCC(=O)NC(C)c3cccc4ccccc34)o2)no1 (stereo not given),0,i,0,50*,5
O=C(COc1cc2oc(=O)c3c(c2cc1Cl)CCC3)Nc1ccc(CN2CCOCC2)cc1,x,i,x,-20,5
Cc1nc2c(C(=O)N3CCN(C)CC3)cnn2c(C)c1Cc1ccc(Cl)cc1,0,+,2,-4,u
CCOC(=O)c1cc2ccc3ccccc3c2oc1=O,x,i,x,9,73*
Cc1ccc(NC(=O)C2CC(=O)N(Cc3ccccc3)C2)nc1 (stereo not given),x,i,x,5,2
CC1=CC(c2ccccc2)n2nc(NS(=O)(=O)c3ccc(C)cc3)nc2N1 (stereo not given),85*,x,35,x,x
Cc1cccc(/C=C(\C#N)C(=O)Nc2ccccn2)c1,x,i,x,-1,11
Cn1c(NC(=O)c2ccc(C(C)(C)C)cc2)cc(=O)n(C)c1=O,-3,x,-1,x,x
CC(C)(C)C(=O)NCCCc1nc2ccccc2n1CCCOc1ccc(Cl)cc1,-7,i,-6,-75,u
Cc1ccccc1Cn1nnc(-c2ccc(C(=O)O)cc2)n1,0,i,2,0,-2
CCOC(=O)C1=C(N)OC2=C(C(=O)CCC2)C1c1ccc(C)s1 (stereo not given),-6,i,0,-6,u
COc1ccc2nc(N3CCCC3)c(C#N)cc2c1,x,i,60*,0,1
SMILES,Runt-SMMHC FRET,Rce1 inh,Runt-CBFb FRET,Platelet DG rel,RanGTP-Impb inh
Cc1nc(N)c(C#N)c(-c2cccnc2)c1-c1ccccc1,x,i,x,0,-2
CCOC(=O)c1ccc(NC(=O)Nc2ncc(Cl)cc2Cl)cc1,1,i,1,0,-3
Cc1ccc2c(CN3CCN(CCO)CC3)cc(=O)oc2c1C,1,i,2,8,-2
O=C(NC1CCCCC1)C(c1ccncc1)N(C(=O)Cc1cccs1)c1ccccc1 (stereo not given),x,i,x,1,0
COC(=O)c1ccc(OC(=O)c2ccncc2)cc1O,x,i,x,0,0
O=C(Nc1cccc(Cl)c1)Nc1ccccc1C(=O)O,-1,i,1,75*,3
COCCNC(=O)c1cc2cc3ccc(OC)cc3nc2o1,x,i,x,7,4
COc1ccc(/C=C2\OC(=O)c3c(OC)cccc32)cc1OC,-16,i,5,4,39*
COC(=O)C1=CN(Cc2ccc(OC)c(OC)c2)C=C(C(=O)OC)C1c1ccc(F)cc1,x,x,x,12,18*
Cc1ccc2c(cnn2C(=O)CCCC(=O)NC(C)c2ccccc2)c1 (stereo not given),x,i,x,4,4
COc1ccc(C(=O)Nc2ccccc2C(=O)N/N=C/c2ccncc2)cc1OC,0,i,3,64*,4
Cc1cccc(NS(=O)(=O)c2ccc(C)c(C(=O)OCC(=O)Nc3cc(C)on3)c2)c1,3,+,2,8,2
